Measured values taken from ChEMBL document CHEMBL2331455, “Potent vasorelaxant analogs from chemical modification and biotransformation of isosteviol” (Eur J Med Chem, 2013).

Tests used:
Aorta = experiment: Vasorelaxant activity in Sprague-Dawley rat aorta assessed as reduction of phenylephrine-induced contraction; assay type: functional, tissue-based
How it was run: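 Aortic rings held in HPSS (140 mM NaCl, 5 mM KCl, 2 mM CaCl2, 1 mM MgCl2, 5 mM HEPES, 11 mM glucose, pH 7.4) and equilibrated 2 h with several buffer changes. Isometric force changes were recorded continuously. Acetylcholine served as positive control.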

Vero = experiment: Cytotoxicity against african green monkey Vero cells; assay type: cell-based; conditions: chlorocebus sabaeus

| EC50 (Aorta) [nM] | SMILES | Activity (Vero) |
| --- | --- | --- |
| 4.88 | CC(=O)O[C@@H]1C[C@]23CC[C@H]4[C@@](C)(CCC[C@@]4(C)C(=O)O)[C@@H]2CC[C@@]1(C)C3 |  |
| 41.8 | C[C@@]12CC[C@H]3[C@]4(C)CCC[C@@](C)(C(=O)O)[C@H]4C[C@H](O)[C@]3(C[C@H]1O)C2 |  |
| 65 | CC(=O)OCC[N+](C)(C)C [ACETYLCHOLINE IODIDE] |  |
| 19.5 | CC(=O)O[C@@H]1C[C@]23CC[C@H]4[C@@](C)(CCC[C@@]4(C)C(=O)O)[C@@H]2CC[C@@]1(C)[C@@H]3O |  |
| 59.7 | CC(=O)O[C@@H]1C[C@@]23C[C@]1(C)CC[C@H]2[C@]1(C)CCC[C@@](C)(C(=O)O)[C@H]1C[C@@H]3O |  |
| 29.1 | C[C@@]12CC[C@@H]3[C@@](CC[C@H]4[C@@]3(C)CCC[C@@]4(C)C(=O)O)(C[C@H]1O)C2 |  |
| 57.4 | C[C@@]12CC[C@@H]3[C@@](CC[C@H]4[C@@]3(C)CCC[C@@]4(C)C(=O)O)(CC1=O)C2 [ISOSTEVIOL] |  |
| 3.46 | C[C@@]12CC[C@H]3[C@]4(C)CCC[C@@](C)(C(=O)O)[C@H]4C[C@H](O)[C@]3(CC1=O)C2 | Non-toxic |
| 39.8 | C[C@@]12CC[C@H]3[C@]4(C)CCC[C@@](C)(C(=O)O)[C@H]4C[C@@H](O)[C@]3(C[C@H]1O)C2 |  |
| 303 | C[C@@]12CCC[C@@](C)(C(=O)O)[C@H]1CC[C@@]13C[C@@H](O)[C@@](C)(CC[C@@H]21)[C@@H]3O |  |
